Assay results taken from ChEMBL document CHEMBL1275561, “In vitro activities of doripenem, a new broad-spectrum carbapenem, against recently collected clinical anaerobic isolates, with emphasis on the Bacteroides fragilis group” (2008).

Assays:
Assay type in all cases: functional
Bacteroides eggerthii [1] = assay: Antimicrobial activity against Bacteroides eggerthii by agar dilution method
How it was run: (§1)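 CLSI agar dilution on enriched brucella agar (5% lysed defibrinated sheep blood, 1 μg/ml vitamin K1), with drug plates made on the test day. Log-phase cells were adjusted to 0.5 McFarland, and about 10^5 CFU/spot was delivered by Steers replicator. Plates were incubated anaerobically at 37°C for 48 h. MIC was the lowest concentration giving a marked growth change versus the control plate. Controls were B. fragilis ATCC 25285 and B. thetaiotaomicron ATCC 29741.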

Bacteroides caccae [2] = assay: Antimicrobial activity against Bacteroides caccae by agar dilution method; how it was run: as §1
Parvimonas micra = assay: Antimicrobial activity against Micromonas micros by agar dilution method
How it was run: (§2)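 Gram-positive anaerobes were tested by CLSI agar dilution on brucella agar enriched with 5% lysed defibrinated sheep blood and 1 μg/ml vitamin K1. Inoculum was log-phase growth at 0.5 McFarland, about 10^5 CFU/spot by replicator. Incubation was anaerobic, 37°C, 48 h. MIC was the lowest concentration with a marked growth change versus the drug-free plate. Eubacterium lentum ATCC 43055 was the control, and tests were repeated if it fell outside the CLSI range.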

[3] = system: Parabacteroides distasonis; assay: Antimicrobial activity against Bacteroides distasonis assessed as resistant isolates by agar dilution method
How it was run: (§3)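 CLSI agar dilution on enriched brucella agar (5% lysed defibrinated sheep blood, 1 μg/ml vitamin K1), plates made on test day. Log-phase inocula adjusted to 0.5 McFarland; about 10^5 CFU/spot by Steers replicator. Incubated anaerobically at 37°C for 48 h. MIC was the lowest concentration giving a marked change in growth versus the drug-free control plate. Resistance rates used CLSI anaerobe breakpoints. Controls were B. fragilis ATCC 25285 and B. thetaiotaomicron ATCC 29741.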

Bacteroides uniformis [4] = assay: Antimicrobial activity against Bacteroides uniformis by agar dilution method; how it was run: as §1
Bacteroides nordii [5] = assay: Antimicrobial activity against Bacteroides nordii assessed as resistant isolates by agar dilution method; how it was run: as §3
Finegoldia magna [6] = assay: Antimicrobial activity against Finegoldia magna assessed as resistant isolates by agar dilution method
How it was run: (§4)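 Agar dilution following CLSI on brucella agar with 5% lysed defibrinated sheep blood and 1 μg/ml vitamin K1, plates made on test day. Log-phase cells at 0.5 McFarland, about 10^5 CFU/spot by Steers replicator, 48 h anaerobic at 37°C. MIC read as the lowest concentration causing a marked growth change versus control. Resistance counted by CLSI anaerobe breakpoints. Eubacterium lentum ATCC 43055 served as control.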

[7] = system: Parabacteroides distasonis; assay: Antimicrobial activity against Bacteroides distasonis by agar dilution method; how it was run: as §1
Phocaeicola vulgatus [8] = assay: Antimicrobial activity against Bacteroides vulgatus by agar dilution method; how it was run: as §1
[9] = system: Clostridium paraputrificum; assay: Antimicrobial activity against Clostridium paraputrificum by agar dilution method
[Clostridium] innocuum [10] = Antimicrobial activity against Clostridium innocuum by agar dilution method
Anaerococcus prevotii = assay: Antimicrobial activity against Anaerococcus prevotii by agar dilution method; how it was run: as §2
Clostridium perfringens = assay: Antimicrobial activity against Clostridium perfringens by agar dilution method
Bacteroides caccae [11] = assay: Antimicrobial activity against Bacteroides caccae assessed as resistant isolates by agar dilution method; how it was run: as §3
Cutibacterium acnes [12] = assay: Antimicrobial activity against Propionibacterium acnes assessed as resistant isolates by agar dilution method; how it was run: as §4
Bacteroides fragilis [13] = assay: Antimicrobial activity against Bacteroides fragilis assessed as resistant isolates by agar dilution method; how it was run: as §3
Cutibacterium acnes [14] = assay: Antimicrobial activity against Propionibacterium acnes by agar dilution method
How it was run: (§5)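 Log-phase isolates were adjusted to 0.5 McFarland, and about 10^5 CFU/spot was delivered by Steers replicator. Plates were incubated anaerobically at 37°C for 48 h. MIC was the lowest concentration giving a marked growth change versus the control plate. Eubacterium lentum ATCC 43055 was the QC strain, with repeats when out of range.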

[15] = system: Peptoniphilus asaccharolyticus; assay: Antimicrobial activity against Peptoniphilus asaccharolyticus by agar dilution method; how it was run: as §2
Propionibacterium [16] = assay: Antimicrobial activity against Propionibacterium sp. by agar dilution method; how it was run: as §5
Parabacteroides merdae [17] = assay: Antimicrobial activity against Bacteroides merdae assessed as resistant isolates by agar dilution method; how it was run: as §3
[18] = system: Peptoniphilus asaccharolyticus; assay: Antimicrobial activity against Peptoniphilus asaccharolyticus assessed as resistant isolates by agar dilution method; details: pooled result: one value given for 4 cell lines, strains, targets or settings; how it was run: as §4
Finegoldia magna [19] = assay: Antimicrobial activity against Finegoldia magna by agar dilution method; how it was run: as §2
Phocaeicola vulgatus [20] = assay: Antimicrobial activity against Bacteroides vulgatus assessed as resistant isolates by agar dilution method; how it was run: as §3
Bacteroides eggerthii [21] = assay: Antimicrobial activity against Bacteroides eggerthii assessed as resistant isolates by agar dilution method; how it was run: as §3
Peptostreptococcus sp. = assay: Antimicrobial activity against Peptostreptococcus sp. by agar dilution method; how it was run: as §5
[Clostridium] innocuum [22] = Antimicrobial activity against Clostridium innocuum assessed as resistant isolates by agar dilution method; details: pooled result: one value given for 4 cell lines, strains, targets or settings
Parabacteroides merdae [23] = assay: Antimicrobial activity against Bacteroides merdae by agar dilution method; how it was run: as §1
[24] = system: Bacteroides thetaiotaomicron; assay: Antimicrobial activity against Bacteroides thetaiotaomicron by agar dilution method; how it was run: as §1
[25] = system: Bacteroides thetaiotaomicron; assay: Antimicrobial activity against Bacteroides thetaiotaomicron assessed as resistant isolates by agar dilution method; how it was run: as §3
Bacteroides nordii [26] = assay: Antimicrobial activity against Bacteroides nordii by agar dilution method; how it was run: as §1
Propionibacterium [27] = assay: Antimicrobial activity against Propionibacterium sp. assessed as resistant isolates by agar dilution method; how it was run: as §4
Bacteroides uniformis [28] = assay: Antimicrobial activity against Bacteroides uniformis assessed as resistant isolates by agar dilution method; how it was run: as §3
Bacteroides ovatus [29] = assay: Antimicrobial activity against Bacteroides ovatus assessed as resistant isolates by agar dilution method; how it was run: as §3
Bacteroides ovatus [30] = assay: Antimicrobial activity against Bacteroides ovatus by agar dilution method; how it was run: as §1
Clostridium subterminale = assay: Antimicrobial activity against Clostridium subterminale by agar dilution method
Clostridium tertium = assay: Antimicrobial activity against Clostridium tertium by agar dilution method
Clostridioides difficile = assay: Antimicrobial activity against Clostridium difficile by agar dilution method
Bacteroides fragilis [31] = assay: Antimicrobial activity against Bacteroides fragilis by agar dilution method; how it was run: as §1

CCC[C@@H]1C[C@@H](C(=O)N[C@@H]([C@H]2O[C@H](SC)[C@H](O)[C@@H](O)[C@H]2O)[C@H](C)Cl)N(C)C1 [CLINDAMYCIN]
7.7%: Activity (Propionibacterium [27])
128 µg/mL: MIC90 (Bacteroides caccae [2]) | MIC90 (Bacteroides uniformis [4]) | MIC90 [7] | MIC90 (Phocaeicola vulgatus [8]) | MIC90 [24] | MIC90 (Bacteroides ovatus [30]) | MIC90 (Bacteroides fragilis [31])
42.9%: Activity (Bacteroides ovatus [29])
13.3%: Activity [3]
32.3%: Activity (Phocaeicola vulgatus [20])
20%: Activity (Bacteroides nordii [5]) | Activity (Finegoldia magna [6]) | Activity (Parabacteroides merdae [17]) | Activity (Bacteroides eggerthii [21])
32 µg/mL: MIC90 (Parvimonas micra) | MIC90 [9] | MIC90 ([Clostridium] innocuum [10]) | MIC90 (Anaerococcus prevotii) | MIC90 [15] | MIC90 (Finegoldia magna [19]) | MIC90 (Peptostreptococcus sp.) | MIC90 (Clostridium subterminale) | MIC90 (Clostridium tertium)
0.25 µg/mL: MIC50 (Parvimonas micra) | MIC50 (Anaerococcus prevotii) | MIC50 (Clostridium perfringens) | MIC (Cutibacterium acnes [14]) | MIC50 (Cutibacterium acnes [14]) | MIC50 [15] | MIC (Propionibacterium [16]) | MIC50 (Propionibacterium [16]) | MIC50 (Peptostreptococcus sp.)
3.8%: Activity (Bacteroides uniformis [28])
0.5 µg/mL: MIC (Phocaeicola vulgatus [8]) | MIC50 (Phocaeicola vulgatus [8]) | MIC90 (Cutibacterium acnes [14]) | MIC50 (Finegoldia magna [19]) | MIC (Bacteroides fragilis [31]) | MIC50 (Bacteroides fragilis [31])
29.3%: Activity (Bacteroides fragilis [13])
5.6%: Activity (Cutibacterium acnes [12])
1 µg/mL: MIC50 (Bacteroides eggerthii [1]) | MIC50 (Bacteroides caccae [2]) | MIC50 [7] | MIC50 (Parabacteroides merdae [23]) | MIC50 (Bacteroides nordii [26]) | MIC (Clostridioides difficile)
2 µg/mL: MIC50 (Bacteroides uniformis [4]) | MIC50 [9] | MIC50 ([Clostridium] innocuum [10]) | MIC90 (Clostridium perfringens) | MIC90 (Propionibacterium [16]) | MIC50 [24] | MIC50 (Bacteroides ovatus [30]) | MIC50 (Clostridium subterminale) | MIC50 (Clostridium tertium)
22.2%: Activity ([Clostridium] innocuum [22])
31.3%: Activity (Bacteroides caccae [11])
34.6%: Activity [25]
12.2%: Activity [18]
8 µg/mL: MIC90 (Bacteroides eggerthii [1]) | MIC90 (Parabacteroides merdae [23]) | MIC90 (Bacteroides nordii [26])
